As usually defined, the IC50 is the concentration that inhibits the measured activity by half. A lower IC50 goes with greater potency.

This note sets out measurements from ChEMBL document CHEMBL1133766, “Enkephalin glycopeptide analogues produce analgesia with reduced dependence liability” (J Med Chem, 2000).

One assay is filed under the species Mus musculus. Put plainly: (§1) Opioid receptor activity was evaluated using mouse vas deferens (MVD) assay. It counts as functional, organism-based.
The next assay deals with Mu-type opioid receptor (Homo sapiens, UniProt P35372). Put plainly: Binding affinity towards Opioid receptor mu 1 was evaluated.
Sequence of Mu-type opioid receptor (P35372 whole entry): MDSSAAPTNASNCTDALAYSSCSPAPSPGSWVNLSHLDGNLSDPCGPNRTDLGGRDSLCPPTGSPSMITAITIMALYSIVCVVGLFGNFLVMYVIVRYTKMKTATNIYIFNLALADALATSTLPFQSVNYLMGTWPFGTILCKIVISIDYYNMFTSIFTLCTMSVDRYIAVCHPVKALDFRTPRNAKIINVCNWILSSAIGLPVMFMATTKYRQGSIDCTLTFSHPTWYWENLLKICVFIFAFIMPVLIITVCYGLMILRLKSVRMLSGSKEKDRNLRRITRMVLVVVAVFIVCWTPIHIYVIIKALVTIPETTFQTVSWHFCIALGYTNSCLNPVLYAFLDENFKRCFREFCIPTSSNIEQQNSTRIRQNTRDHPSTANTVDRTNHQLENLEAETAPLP
In assay [1] the target is Delta-type opioid receptor (Homo sapiens, UniProt P41143). Put plainly: Binding affinity towards Opioid receptor delta 1 was evaluated.
Sequence of Delta-type opioid receptor (P41143 whole entry): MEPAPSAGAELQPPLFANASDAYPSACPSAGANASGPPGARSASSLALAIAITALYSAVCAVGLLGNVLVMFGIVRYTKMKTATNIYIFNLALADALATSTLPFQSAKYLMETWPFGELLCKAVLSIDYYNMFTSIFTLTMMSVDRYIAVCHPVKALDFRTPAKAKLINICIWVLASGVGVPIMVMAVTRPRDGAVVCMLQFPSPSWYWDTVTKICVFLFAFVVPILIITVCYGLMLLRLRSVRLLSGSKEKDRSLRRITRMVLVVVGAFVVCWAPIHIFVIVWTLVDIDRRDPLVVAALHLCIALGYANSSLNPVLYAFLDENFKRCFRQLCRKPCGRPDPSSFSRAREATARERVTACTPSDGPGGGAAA
The nature of assay [2]: (§2) Opioid receptor activity was evaluated using guinea pig ileum (GPI) assay. Conditions: Cavia porcellus. It counts as functional, tissue-based.
For assay [3], the system named is Rattus norvegicus. The assay can be described thus: Amount of the drug required to produce 50% antinociception when administered intraperitoneally; value ranges from 11.8-18.0. The format is functional. The procedure, abridged: (§3)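 55 °C tail-flick test after a single injection by the route named in the line, with graded doses giving a dose-response. % antinociception = 100 × [test latency − control latency]/[15 − control latency]. A50 is the amount of drug giving 50% antinociception, derived from the dose-response curve.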

In assay [4] the test system is Rattus norvegicus. Put plainly: Amount of the drug required to produce 50% antinociception when administered intracerebroventricularly; value ranges from 1.8-4.2. The format is functional. The procedure, abridged:
as §3

The test system of assay [5] is Rattus norvegicus. The assay can be described thus: Amount of the drug required to produce 50% antinociception when administered intravenously; value ranges from 4.9-7.9. It counts as functional. The method, boiled down: as §3
Assay [6] relates to Rattus norvegicus. The assay can be described thus: Amount of the drug required to produce 50% antinociception when administered subcutaneously; value ranges from 10.2-17.0. It counts as functional. The method, boiled down:
as §3

For assay [7], the system named is Rattus norvegicus. Put plainly: Amount of the drug required to produce 50% antinociception when administered intracerebroventricularly; value ranges from 0.05-0.09. The format is functional. The procedure, abridged:
as §3

For assay [8], the system named is Rattus norvegicus. The assay can be described thus: Amount of the drug required to produce 50% antinociception when administered intraperitoneally; value ranges from 124.0-151.8. The format is functional. The method, boiled down:
as §3

Assay [9] relates to Rattus norvegicus. Put plainly: Amount of the drug required to produce 50% antinociception when administered subcutaneously; value ranges from 15.9-26.0. The format is functional. The procedure, abridged: as §3
Assay [10] relates to Rattus norvegicus. Put plainly: Amount of the drug required to produce 50% antinociception when administered intravenously; value ranges from 35.4-60.7. The format is functional. The method, boiled down:
as §3

Assay [11] is described as follows: as §2. Conditions: Cavia porcellus. It counts as tissue-based.
Another assay has as its target Opioid receptor (Mus musculus, UniProt P42866+P32300+P33534). The assay is described as §1. It counts as tissue-based.
Assay [12] relates to Rattus norvegicus. The assay can be described thus: Amount of the drug required to produce 50% antinociception when administered intraperitoneally; value ranges from 21.2-55.5. It counts as functional. The procedure, abridged: as §3
Assay [13] has as its system Rattus norvegicus. The assay can be described thus: Amount of the drug required to produce 50% antinociception when administered subcutaneously; value ranges from 4.9-10.00. The format is functional. The method, boiled down: as §3
Assay [14] has as its system Rattus norvegicus. The assay can be described thus: Amount of the drug required to produce 50% antinociception when administered intravenously; value ranges from 8.5-15.2. The format is functional. The procedure, abridged:
as §3

Assay [15] relates to Rattus norvegicus. The assay can be described thus: Amount of the drug required to produce 50% antinociception when administered intracerebroventricularly; value ranges from 0.01-0.04. The format is functional. The procedure, abridged: as §3

In the case of `CC(C)C[C@H](NC(=O)[C@H](Cc1ccccc1)NC(=O)CNC(=O)[C@H](NC(=O)[C@@H](N)Cc1ccc(O)cc1)[C@H](C)O)C(=O)N[C@@H](CO[C@H]1O[C@@H](CO)[C@H](O)[C@@H](O)[C@H]1O)C(N)=O` [listing 1 of 2 here], the IC50 in the assay listed under Mus musculus was 1.6 nM; on Mu-type opioid receptor it was 8.2 nM; in assay [1] it was 3.4 nM; in assay [2] it was 33.8 nM.
As for `CN1CC[C@]23c4c5ccc(O)c4O[C@H]2[C@@H](O)C=C[C@H]3[C@H]1C5` [MORPHINE], the A50 amounted to 14.6 mM/kg in the assay on Rattus norvegicus [3], 2.7 nM in the assay on Rattus norvegicus [4], 6.3 mM/kg with Rattus norvegicus [5] and 13.2 mM/kg in the assay with Rattus norvegicus [6].
Take `CC(C)C[C@H](NC(=O)[C@H](Cc1ccccc1)NC(=O)CNC(=O)[C@H](NC(=O)[C@@H](N)Cc1ccc(O)cc1)[C@H](C)O)C(=O)N[C@@H](CO)C(N)=O` [listing 1 of 2 here]: the A50 in the assay on Rattus norvegicus [7] was 0.07 nM; in the assay on Rattus norvegicus [8] it was 137.2 mM/kg; in the assay with Rattus norvegicus [9], 20.3 mM/kg; in the assay with Rattus norvegicus [10] it was 46.4 mM/kg.
For `CC(C)C[C@H](NC(=O)[C@H](Cc1ccccc1)NC(=O)CNC(=O)[C@H](NC(=O)[C@@H](N)Cc1ccc(O)cc1)[C@H](C)O)C(=O)N[C@@H](CO)C(N)=O` [listing 2 of 2 here], the half-inhibitory concentration (IC50) at Mu-type opioid receptor worked out at 4 nM; in assay [1], 2.4 nM; in assay [11] it was 25 nM; against Opioid receptor, 2.7 nM.
With `CC(C)C[C@H](NC(=O)[C@H](Cc1ccccc1)NC(=O)CNC(=O)[C@H](NC(=O)[C@@H](N)Cc1ccc(O)cc1)[C@H](C)O)C(=O)N[C@@H](CO[C@H]1O[C@@H](CO)[C@H](O)[C@@H](O)[C@H]1O)C(N)=O` [listing 2 of 2 here], the A50 in the assay on Rattus norvegicus [12] turned out to be 34.3 mM/kg; in the assay on Rattus norvegicus [13] it was 7.2 mM/kg; in the assay with Rattus norvegicus [14], 11.4 mM/kg; with Rattus norvegicus [15], 0.02 nM.
